# T cruzi repl – blocks replication of Trypanosoma cruzi; inhibition, % (concentration not given with the values); AID 1885; T. cruzi beta-gal in NIH3T3, luminescence, 90 h; hit rate 1.4% among 300,000;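 active means mean inhibition across valid replicates above about 55%, limit read from the data; inconclusive means mean below that limit but half or more replicates reach it; inactive means mean below it, under half of replicates reach it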;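 further: signal also drops with host cell toxicity which is not excluded here; higher percent means less beta-gal luminescence so fewer parasites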
#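 Material: NIH/3T3 host cells with β-galactosidase reporter T. cruzi; Input: 5,000 host fibroblasts per well; Medium: DMEM, 2% fetal bovine serum; Compound: 50 nL DMSO compound solution per well; Schedule: 3 h host attachment, then at least 90 h co-culture; Detection: luminescent β-galactosidase signal after 60 min lysis.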
# ARNT TACC3 PPI – disrupts binding between human ARNT and TACC3 | hit rate 0.66% among 390,000 | inhibition, % at 9.99 µM | Q9Y6A5 | AlphaScreen His-ARNT PAS-B/GST-TACC3 binding, luminescence; TACC3 fragment carries E629A point mutation;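 active means mean inhibition of replicates at least 50% and at least half of replicates each reaching 50%; inconclusive means half or more replicates reach 50% but mean below 50%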
# AI-2 QS modul – Vibrio harveyi AI-2 quorum sensing modulation; Vibrio harveyi JMH597 AI-2 luminescence/OD600 ratio, 9 h; stronger effect = lower value; strain lacks LuxN and CqsS sensors; 0 = neutral-control median; activity change, % at 7.5 µM; hit rate 0.4% among 300,000; in the data active means activity change below about -75%, passing the limit was not always enough; inconclusive means no clear call, values can overlap the other calls;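 further: luminescence divided by OD600 gain over 9 h not by final OD600 alone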
# HIF activator – HIF pathway transcriptional activation; U2OS HRE-luciferase reporter, luminescence; normalized: DMSO 0%, desferrioxamine 100%; activation, % at 7.5 µM (by protocol); hit rate 0.32% among 300,000; AID 1910;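 active means mean activation of at least 10% of the iron chelator positive control signal, with at least half of replicates also reaching 10%; inconclusive means mean and replicate majority disagree about reaching 10%; inactive means mean and most replicates under 10%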
# JMH597 growth – retest: blocks Vibrio harveyi JMH597 growth; shares compounds with AI-2 QS modul; OD600 absorbance, 9 h; lacks LuxN and CqsS sensors; growth inhibition, % at 7.5 µM; hit rate 1% among 750;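 active means every replicate shows growth inhibition above 50%; inconclusive means at least half, but not all, replicates pass that cutoff; inactive means fewer than half of replicates pass it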
# BB721 const-QS lum – retest counter-screen: lowers luminescence of constitutive-QS Vibrio harveyi BB721; shares compounds with AI-2 QS modul; 9 h; inhibition, % at 7.5 µM; hit rate 95% among 750;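 active means inhibition above about 80% in every replicate, not just on average, limit read from the data; inconclusive means at least half of replicates past the limit, but not all; inactive means fewer than half of replicates past the limit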
# BB721 growth rt – retest Vibrio harveyi BB721 growth inhibition | shares compounds with AI-2 QS modul | OD600 absorbance, 9 h | growth inhibition, % at 7.5 µM | hit rate 3% among 750;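 active means every replicate shows growth inhibition above 50%; inconclusive means at least half but not all replicates above 50% inhibition; inactive means under half of replicates above 50% inhibition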
# AI-2 QS JMH597 – Vibrio harveyi AI-2 signaling luminescence modulation – JMH597 strain, confirmation; AID 2736; inhibition, % at 7.5 µM; shares compounds with AI-2 QS modul; Vibrio harveyi JMH597 AI-2 quorum sensing luminescence, 9 h; luxN and CqsS knockout, AI-2 only; hit rate 97% among 750;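 active means every replicate shows more than 75% inhibition of signal versus neutral control wells; inconclusive means half to three quarters of replicates exceed 75% inhibition; inactive means fewer than half of replicates exceed 75% inhibition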
# Numbers stand for hits; n = inactive; u = inconclusive; x = no result given. In the library only some 2% were active in any assay of this set; here they are far more common.
SMILES,T cruzi repl,ARNT TACC3 PPI,AI-2 QS modul,HIF activator,JMH597 growth,BB721 const-QS lum,BB721 growth rt,AI-2 QS JMH597
COc1cc(Cl)ccc1OCc1cc(C(=O)N(C)Cc2cccc3cnccc23)no1,n,n,n,n,x,x,x,x
C/C(=N\NC(=S)NC(C)C)c1ccccc1,n,n,n,n,x,x,x,x
C/C=C/c1cnc2c(c1)C(=O)N([C@H](C)CO)C[C@@H](C)[C@H](CN(C)C(=O)NC1CCCCC1)O2,x,n,x,x,x,x,x,x
COc1cccc(C(=O)Nc2ccc3c(c2)C(=O)N(C)C[C@H](OC)[C@@H](C)CN(CC2CC2)[C@H](C)CO3)c1,x,n,x,x,x,x,x,x
COc1ccc(-c2cc(COc3ccccc3)on2)cc1,n,n,-88.9,n,n,97.0,n,97.7
CSCCC1NC(=O)N(CC(=O)Nc2ccc(-c3ccccc3)cc2)C1=O (stereo not given),n,n,-83,n,n,85,n,91
O=[N+]([O-])c1ccc(O)c2cccnc12,n,n,n,n,x,x,x,x
O=C(NC12CC3CC(CC(C3)C1)C2)c1ccc(-c2cccc(Cl)c2)o1,n,n,n,n,x,x,x,x
CO[C@@H]1CN(C)C(=O)c2cc(NC(=O)c3nc4ccccc4s3)ccc2OC[C@H](C)N(Cc2cncnc2)C[C@H]1C,x,n,x,x,x,x,x,x
O=C(Nc1cc(F)ccc1F)N1C[C@H]2[C@@H](c3ccccc31)[C@@H](CO)N2Cc1ccncc1,x,n,x,x,x,x,x,x
C=CCNC(=O)C1CCN(S(=O)(=O)c2ccc3ccccc3c2)CC1,n,n,-80.9,n,n,n,n,98.9
O=C(Nc1ccc(Nc2ccccc2)cc1)c1cccc(F)c1,n,n,-77.3,n,n,86.0,n,90.1
Nn1c(SCc2ccc(Br)cc2)nnc1-c1cccnc1,n,n,-86.5,n,n,95.5,n,96.4
O=C(NCc1ccccc1)c1cc(-c2cccc(O)c2)on1,n,n,-82.0,n,n,88.1,n,91.9
O=C(NC1CCC1)[C@@H]1[C@@H](CO)[C@@H]2Cn3c(ccc(-c4ccc(F)cc4)c3=O)[C@@H]2N1Cc1ccccn1,x,n,x,x,x,x,x,x
O=C(C[C@@H]1C[C@H]2c3cc(NC(=O)Nc4ccc(C(F)(F)F)cc4)ccc3O[C@H]2[C@H](CO)O1)NCc1cccnc1,x,n,x,x,x,x,x,x
Cc1cn([C@@H](CCCCNC(=O)OC(C)(C)C)C(=O)NCCCCCCCCCCC(=O)N2CCN(C(=O)OC(C)(C)C)CC2)nn1,x,n,x,x,x,x,x,x
O=C(Nc1ccc(Cl)cc1)Nn1cnc2ccccc2c1=O,n,n,-98,n,n,100,n,100
COc1ccc(N=Cc2c(O)[nH]c3ccccc23)cc1,n,n,n,n,x,x,x,x
Cc1ccccc1NCc1ccc(O)c2ncccc12,n,n,n,n,x,x,x,x
Cc1noc(C)c1S(=O)(=O)N(C)C[C@H]1Oc2ccc(NS(=O)(=O)c3ccccc3)cc2CC(=O)N([C@H](C)CO)C[C@@H]1C,x,n,x,x,x,x,x,x
O=C(CN1C(=O)NC2(CCOc3ccccc32)C1=O)Nc1cccc(Cl)c1 (stereo not given),n,n,-93.0,n,n,96.3,n,97.7
CCOc1ccc(NC(=O)CN2C(=O)NC(CCSC)C2=O)cc1 (stereo not given),n,n,-79,n,n,91,n,94
COc1ccc([Si](C)(C)[C@@H]2[C@@H](CCn3cc(CCO)nn3)O[C@]3(C(=O)N(c4ccccc4)c4ccccc43)[C@H]2C)cc1,x,n,x,x,x,x,x,x
Clc1cccc(CON/C=N/c2ncnc3sccc23)c1,n,x,-92.4,n,n,96.5,n,97.7
SMILES,T cruzi repl,ARNT TACC3 PPI,AI-2 QS modul,HIF activator,JMH597 growth,BB721 const-QS lum,BB721 growth rt,AI-2 QS JMH597
S=C(Nc1ccc(Cl)c(Cl)c1)NC1CCCCC1,n,n,n,n,x,x,x,x
Cc1ccc(S(=O)(=O)CCC(=O)Nc2nc(-c3cccnc3)cs2)cc1,n,x,n,n,x,x,x,x
O=C(CNC(=O)c1ccccc1)N/N=C/c1ccccc1Cl,n,n,-90,n,n,96,n,97
CCN1/C(=C\C=C2\C(=O)N(C)C(=S)N2C)Sc2ccccc21,n,x,n,n,x,x,x,x
COc1ccc(CCN2CCCC(CN(C)C(=O)c3ccoc3C)C2)cc1 (stereo not given),n,n,n,n,x,x,x,x
O=C(/C=C/c1ccccc1Cl)NCc1ccccc1,n,n,-94,n,n,98,n,99
N#Cc1nc(-c2cccs2)oc1NCc1ccc(Cl)cc1,n,n,-87,n,93,92,102,96
O=C(O)c1ccc(S(=O)(=O)N2CCN(c3ccccn3)CC2)cc1,n,n,n,n,x,x,x,x
COc1ccc2[nH]c(C(=O)O)c(NS(=O)(=O)c3ccc(Cl)s3)c2c1,n,n,n,n,x,x,x,x
Nc1c(S(=O)(=O)c2ccccc2)nnn1-c1ccccc1,n,x,-97.2,n,n,99.5,n,99.6
C[C@H]1CN([C@@H](C)CO)C(=O)CCCn2cc(nn2)CO[C@H]1CN(C)S(=O)(=O)c1ccc(-c2ccccc2)cc1,x,n,x,x,x,x,x,x
CN(C)S(=O)(=O)c1cccc(NC(=S)N/N=C/c2cccc(O)c2)c1,n,n,n,n,x,x,x,x
O=C(Nc1cc(-c2ccccc2)[nH]n1)c1ccccc1F,n,x,-86.0,n,n,92.3,n,94.0
Cc1ccc(C2(C)NC(=O)N(CC(=O)Nc3ccc4c(c3)OCO4)C2=O)cc1 (stereo not given),n,n,-94.9,n,n,96.6,n,98.4
CSc1ccc(C2N=C(c3ccccc3)NO2)cc1 (stereo not given),n,x,-85.2,n,n,95.4,n,96.3
O=C(Nc1ccccn1)c1ccccc1,x,n,x,x,x,x,x,x
N#Cc1nc(-c2ccc(F)cc2)oc1NCc1ccccc1,n,n,-96,n,n,95,n,97
Cc1ccccc1OCCC(=O)Nc1ccc(F)c(Cl)c1,n,n,-92.7,n,n,96.6,n,97.6
Cc1noc(C)c1NC(=O)N(C)C[C@H]1Oc2c(NC(=O)C3CCOCC3)cccc2C(=O)N([C@H](C)CO)C[C@H]1C,x,n,x,x,x,x,x,x
O=C(/C=C/c1ccccc1[N+](=O)[O-])Oc1ccccc1,n,x,-81,n,n,79,n,88
